The results in this text go back to ChEMBL document CHEMBL1137499, “A new opioid designed multiple ligand derived from the micro opioid agonist endomorphin-2 and the delta opioid antagonist pharmacophore Dmt-Tic” (Bioorg Med Chem, 2007).

Numbered stars: 1 amine (or outer) side, 2 acyl side, 3 side chain; on linkers, the order of the positions; unused ones are H or OH. Square brackets hold non-standard residues; d marks the D form. Peptide text beside a SMILES is read from it. ξ: configuration not given here. Dmt = Cc1cc(O)cc(C)c1C[C@H](N)C(=O)O; Ethylenediamine = C(CN[*:2])N[*:1]; ξTic = O=C(O)C1Cc2ccccc2CN1

Test [1] addresses Mu-type opioid receptor (Cavia porcellus, UniProt P97266). In words: Agonist activity at mu-opioid receptor in Hartley guinea pig ileum assessed as inhibition of electrically-stimulated muscle contraction. Type of test: functional, tissue-based. The gist of the method:
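Myenteric plexus longitudinal muscle strips (2-3 cm) from small intestine of male Hartley guinea pigs, held in organ baths of balanced salt solution, pH 7.5. Inhibition of electrically evoked contraction was measured. IC50 (nM) was read from dose-response curves, with dermorphin as internal standard. Values are means ± SE of five or six separate assays.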

The target of test [2] is Delta-type opioid receptor (Rattus norvegicus, UniProt P33533). In words: Displacement of [3H]deltorphin 2 from delta-opioid receptor in Sprague-Dawley rat brain P2 synaptosome membrane. Type of test: tissue-based. Summed up:
(§1)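 Competition binding at equilibrium, 2.5 h at room temperature (23 °C), on rat brain P2 synaptosomes. Filters were soaked in 0.1% polyethylenimine and washed three times with ice-cold buffered BSA. Duplicate assays used 5-8 doses and 3-5 independent membrane preparations. Ki was derived by Cheng-Prusoff; means ± SE.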

For test [3], the target named is Mu-type opioid receptor (Rattus norvegicus, UniProt P33535). In words: Displacement of [3H]DAMGO from mu-opioid receptor in Sprague-Dawley rat brain P2 synaptosome membrane. The format is tissue-based. Summed up: as §1
For test [4], the species on record is Rattus norvegicus. In words: Selectivity for mu-opioid receptor over delta opiod receptor in Sprague-Dawley rat brain P2 synaptosome membrane. Type of test: tissue-based.
The species named for test [5] is Rattus norvegicus. In words: Selectivity for delta-opioid receptor over mu opiod receptor in Sprague-Dawley rat brain P2 synaptosome membrane. Type of test: tissue-based.

Sequence of Delta-type opioid receptor (P33533 whole entry): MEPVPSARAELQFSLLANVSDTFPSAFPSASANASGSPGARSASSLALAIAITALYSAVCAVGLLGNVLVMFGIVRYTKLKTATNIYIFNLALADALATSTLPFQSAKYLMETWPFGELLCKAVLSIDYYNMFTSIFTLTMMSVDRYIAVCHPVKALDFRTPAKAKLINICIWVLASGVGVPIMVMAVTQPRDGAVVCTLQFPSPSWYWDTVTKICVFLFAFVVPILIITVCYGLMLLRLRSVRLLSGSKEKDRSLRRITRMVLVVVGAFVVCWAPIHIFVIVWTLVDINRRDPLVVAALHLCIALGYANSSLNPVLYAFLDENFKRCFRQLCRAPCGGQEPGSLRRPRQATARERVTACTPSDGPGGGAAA
Sequence of Mu-type opioid receptor (Cavia porcellus, UniProt P97266) (P97266 whole entry): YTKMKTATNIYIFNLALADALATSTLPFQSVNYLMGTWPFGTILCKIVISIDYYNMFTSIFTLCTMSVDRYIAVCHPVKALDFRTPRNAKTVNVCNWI
Sequence of Mu-type opioid receptor (Rattus norvegicus, UniProt P33535) (P33535 whole entry): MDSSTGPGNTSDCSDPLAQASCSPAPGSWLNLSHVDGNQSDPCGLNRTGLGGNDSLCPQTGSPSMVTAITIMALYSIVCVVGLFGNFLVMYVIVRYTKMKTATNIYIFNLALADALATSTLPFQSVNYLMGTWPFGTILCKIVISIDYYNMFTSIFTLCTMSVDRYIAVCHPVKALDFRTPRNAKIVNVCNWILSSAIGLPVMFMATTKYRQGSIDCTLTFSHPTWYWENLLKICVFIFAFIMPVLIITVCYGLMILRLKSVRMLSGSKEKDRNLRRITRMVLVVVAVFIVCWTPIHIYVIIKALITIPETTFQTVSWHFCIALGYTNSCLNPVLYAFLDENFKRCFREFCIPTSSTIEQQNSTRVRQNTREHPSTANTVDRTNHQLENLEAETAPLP

For the compound `Cc1cc(O)cc(C)c1C[C@H](N)C(=O)N1Cc2ccccc2C[C@H]1C(=O)NCCNC(=O)[C@H](Cc1ccccc1)NC(=O)[C@H](Cc1ccccc1)NC(=O)[C@@H]1CCCN1C(=O)[C@@H](N)Cc1ccc(O)cc1`, the IC50 at Mu-type opioid receptor [1] was 25.1 nM. Also, the Ki in test [2] stood at 1.45 nM; at Mu-type opioid receptor [3] it was 1.03 nM.
With `Cc1cc(O)cc(C)c1C[C@H](N)C(=O)N1Cc2ccccc2CC1C(=O)NCCNC(=O)[C@H](Cc1ccccc1)NC(=O)[C@H](Cc1ccccc1)NC(=O)[C@@H]1CCCN1C(=O)[C@@H](N)Cc1ccc(O)cc1` (stereo partly drawn), in the test listed under Rattus norvegicus [4], the Ratio Ki was 1.41.
In the case of `Cc1cc(O)cc(C)c1C[C@H](N)C(=O)N1Cc2ccccc2CC1C(=O)NCCN` (stereo partly drawn) (H-[Dmt]-[ξTic]-Ethylenediamine), the Ratio Ki in the test filed under Rattus norvegicus [5] came out at 3.36. Further, the IC50 at Mu-type opioid receptor [1] is 286 nM. In addition, the Ki amounted to 1.81 nM in test [2] and 2.72 nM on Mu-type opioid receptor [3].
